A selection: hits, their analogues and other compounds. The true share with any hit is near 2.9%.
FAS TE block: FAS thioesterase domain inhibitors, primary screen, biochemical, fluorescence intensity, uHTS | 360,000 tested, 0.67% active | inhibition, % at 15 µM | recombinant FAS-TE, OMFH fluorogenic substrate, fluorescence endpoint | AID 602261, 2012;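 active = compounds whose normalised, plate-corrected inhibition of enzyme fluorescence in the single-dose primary screen is 50% or more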
ADAM17 inh: ADAM17 inhibitors, primary screen, biochemical, QFRET. Disintegrin and metalloproteinase domain-containing protein 17 (Homo sapiens), P78536. recombinant ADAM17, EDANS/DABCYL FRET peptide cleavage. inhibition, % at 6.95 µM. 370,000 tested, 0.83% active. AID 720648, 2013;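 active = inhibition above the mean of compounds lying between control limits plus 3 SD, set per campaign, cut at about 8.5% in these data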
CaV13 ICDI inh: Disruptors of the CACNA1D IQ motif to Ca2+-dependent inactivation inhibitor domain association, primary screening, Förster resonance energy transfer in intact living …; inhibition, % at 12.3 µM; HEK cells, CFP/YFP FRET ICDI-IQ, plate reader, 10 min; percent FRET-ratio fall versus neutral wells; 340,000 tested, 0.098% active; AID 743397;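 active = mean replicate inhibition of at least 30% and at least 1% of replicates passing that level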
ADAM10 inh: human ADAM10 inhibitors, primary screen, biochemical, QFRET, HTS; 370,000 tested, 0.62% active; AID 720582, 2013; recombinant ADAM10, EDANS/DABCYL FRET peptide cleavage, 3 h; Disintegrin and metalloproteinase domain-containing protein 10 (Homo sapiens), O14672; inhibition, % at 7 µM;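 active = inhibition above a per-campaign cutoff equal to the mean of compounds falling between control-based bounds plus 3 SD, cut at about 20% in these data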
Target sequence (O14672 214-748 limits assumed): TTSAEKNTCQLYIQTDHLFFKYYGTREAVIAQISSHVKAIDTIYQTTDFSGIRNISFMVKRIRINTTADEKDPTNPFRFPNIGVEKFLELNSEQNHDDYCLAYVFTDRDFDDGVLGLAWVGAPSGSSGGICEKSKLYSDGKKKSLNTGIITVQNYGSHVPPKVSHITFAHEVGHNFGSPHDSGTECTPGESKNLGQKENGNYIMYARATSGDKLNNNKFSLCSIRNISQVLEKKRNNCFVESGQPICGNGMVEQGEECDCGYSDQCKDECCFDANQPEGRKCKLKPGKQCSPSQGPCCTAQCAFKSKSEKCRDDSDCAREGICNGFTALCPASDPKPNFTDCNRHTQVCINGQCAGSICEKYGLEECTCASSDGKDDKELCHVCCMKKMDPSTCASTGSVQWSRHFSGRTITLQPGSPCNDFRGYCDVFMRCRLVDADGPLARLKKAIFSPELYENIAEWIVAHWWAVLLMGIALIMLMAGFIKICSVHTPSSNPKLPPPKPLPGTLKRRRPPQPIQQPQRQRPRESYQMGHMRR
NRP1-CendR mod: modulators of CendR peptide binding to NRP-1, primary screen, biochemical, fluorescence polarization, uHTS | Neuropilin-1 (Homo sapiens), O14786 | FAM-RPARPAR peptide binding to NRP-1 | inhibition, % at 25 µM | 360,000 tested, 0.85% active | AID 602438, 2012;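 active = inhibition or corrected inhibition above about 18%, plus a signal ratio from 0.5 to 1.5, limit read from the data, passing the limit was not always enough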
Arrestin-AP2 inh: inhibitors of beta-arrestin/AP2 binding, primary screen, biochemical, GPCR trafficking, flow cytometry. 340,000 tested, 0.31% active. beta-arrestin 1 C-terminal peptide binding to AP2 beta2-adaptin appendage (human). FITC-arrestin peptide / GST-AP2 beads; AP2 beta2 appendage carries R879A mutation. AID 504490, 2011. inhibition, % at 10 µM;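 active = inhibition above a set limit, near 3 SD of compounds lacking own fluorescence, cut at about 54% in these data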
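test system = AP2 appendage R879A on GSH beads | buffer or medium = PBS plus Tween 20 (0.05%) and BSA (0.1%) | incubation = 12 min plus 1 h, RT | detection = bead flow cytometry, FITC channel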
FAS-TE conf: FAS thioesterase domain inhibitors, confirmation, biochemical, fluorescence intensity, single concentration | 2,300 tested, 45% active | shares compounds with FAS TE block | recombinant FAS-TE, OMFH fluorogenic substrate | AID 624325, 2012 | inhibition, % at 15 µM;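 active = compounds inhibiting the enzyme by at least 50% at 15 µM in any one of the replicates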
ADAM10 confirm: human ADAM10 inhibitors, confirmation, biochemical, QFRET, triplicate; shares compounds with ADAM10 inh; ADAM10 QFRET peptide cleavage, EDANS fluorescence; inhibition, % at 6.95 µM; 2,100 tested, 1% active; AID 743208, 2013;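 active = inhibition above about 20% chosen separately for each screening run, limit read from the data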
ADAM17 counter: ADAM17 inhibitors, counter-screen for ADAM10 exosite inhibitor project, biochemical, QFRET, high throughput; shares compounds with ADAM10 inh; ADAM17 QFRET peptide cleavage, EDANS fluorescence; inhibition, % at 6.95 µM; 2,100 tested, 0.5% active;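 active = mean triplicate inhibition above the solvent-only control wells' mean plus 3 SD, cut at about 12% in these data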
Large screens that a line does not name were inactive (follow-up assays come after a bar, where shown).

O=C(OCc1cn(Cc2c(F)cccc2F)nn1)N1CCOCC1	none (no result: FAS TE block, CaV13 ICDI inh, NRP1-CendR mod, Arrestin-AP2 inh)
CN(C)c1ncnc2c1ncn2[C@H]1CN(Cc2ccco2)C[C@@H](CO)O1	none (no result: Arrestin-AP2 inh)
Cc1ccc(S(=O)(=O)Nc2ccc3c(c2)C(=O)N([C@@H](C)CO)C[C@@H](C)[C@@H](CN(C)S(=O)(=O)c2ccccc2)OCCCC[C@H](C)O3)cc1	FAS TE block 79.4, ADAM10 inh 22.9 (no result: Arrestin-AP2 inh) | FAS-TE conf inactive | ADAM10 confirm inactive | ADAM17 counter inactive
CC(C)(C)c1ccc(NC(=O)COC(=O)CCN2C(=O)c3cccc([N+](=O)[O-])c3C2=O)cc1	FAS TE block 83.3 | FAS-TE conf inactive
Cc1ccc(NC(=O)C(C)c2ccc([N+](=O)[O-])cc2)cc1Cl (centres undefined)	FAS TE block 59.0, ADAM10 inh 23.6 | FAS-TE conf inactive | ADAM10 confirm inactive | ADAM17 counter inactive
C[C@@H]1CCCCO[C@H](CN(C)S(=O)(=O)c2cccs2)[C@@H](C)CN([C@H](C)CO)C(=O)c2cc(NC(=O)Nc3ccc4c(c3)OCO4)ccc2O1	FAS TE block 59.8, ADAM10 inh 19.9 (no result: Arrestin-AP2 inh) | FAS-TE conf inactive | ADAM10 confirm inactive | ADAM17 counter inactive
COc1ccccc1N1CC(C(=O)Nc2cc(C(F)(F)F)ccc2N2CCCC2)CC1=O (centres undefined)	FAS TE block 62.9 | FAS-TE conf 65.2
COc1cc(/C=C2/SC(=S)N(c3ccccc3)C2=O)ccc1Oc1nc(N2CCOCC2)nc(N2CCOCC2)n1	FAS TE block 63 | FAS-TE conf inactive
Cc1ccc(S(=O)(=O)N(C)C[C@@H]2OCCCC[C@H](C)Oc3ccc(NC(=O)Nc4ccc(F)cc4)cc3C(=O)N([C@H](C)CO)C[C@H]2C)cc1	FAS TE block 62.5, ADAM10 inh 23.3 (no result: Arrestin-AP2 inh) | FAS-TE conf inactive | ADAM10 confirm inactive | ADAM17 counter inactive
N#Cc1c(/N=C/c2ccc(-c3ccccc3C(=O)O)o2)sc2c1CCCC2	none
COC(=O)[C@@]1(Sc2ccc(C)cc2)CC(=O)N(c2ccccc2)[C@@H]1c1ccccc1	none (no result: Arrestin-AP2 inh)
COc1cccc(/C=N/NC(=S)Nc2cccnc2)c1	none
CCC(O)(c1ccc(NC(=O)OC(C)(C)C)cc1)c1cc(OC)cc(OC)c1 (centres undefined)	none (no result: FAS TE block, CaV13 ICDI inh, NRP1-CendR mod, Arrestin-AP2 inh)
CC(C)(C)SCCNC(=O)c1ccc(Cl)c([N+](=O)[O-])c1	FAS TE block 53 | FAS-TE conf 68
Cc1[nH]n2c(=O)cc(-c3ccc([N+](=O)[O-])cc3)nc2c1-c1ccccc1	FAS TE block 58.8, ADAM10 inh 22.8 | FAS-TE conf 76.5 | ADAM10 confirm inactive | ADAM17 counter inactive
